Data on 14 molecules can be found in ChEMBL document CHEMBL4130432, “Lipid Peroxidation and Cyclooxygenase Enzyme Inhibitory Compounds from Prangos haussknechtii” (J Nat Prod, 2017).

Assay [1] can be described thus: Antioxidant activity assessed as inhibition of ferrous chloride-induced lipid peroxidation in […] labelled SLPC large unilamellar vesicle measured over 21 mins by fluorescence assay. The format is functional. The method in brief: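 Vesicle model: large unilamellar vesicles carrying the fluorescent probe 3-[p-(6-phenyl)-1,3,5-hexatrienyl]phenylpropionic acid. Lipid peroxidation was followed by the emitted fluorescence on a fluorometer. Values are 50% inhibitory concentrations, expressed as mean ± SEM (n = 2).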

Assay [2] can be described thus: Antioxidant activity assessed as redox reaction between compound and MTT in DMSO measured after 6 hrs. The format is functional. The procedure, abridged:
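Reduction of MTT to formazan was read on a microplate reader. Results are reported as 50% inhibitory concentrations, mean ± SEM (n = 2).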

Assay [3] has as its target T1, Prostaglandin G/H synthase 2 (Homo sapiens, UniProt P35354).
T1 sequence (P35354 whole entry): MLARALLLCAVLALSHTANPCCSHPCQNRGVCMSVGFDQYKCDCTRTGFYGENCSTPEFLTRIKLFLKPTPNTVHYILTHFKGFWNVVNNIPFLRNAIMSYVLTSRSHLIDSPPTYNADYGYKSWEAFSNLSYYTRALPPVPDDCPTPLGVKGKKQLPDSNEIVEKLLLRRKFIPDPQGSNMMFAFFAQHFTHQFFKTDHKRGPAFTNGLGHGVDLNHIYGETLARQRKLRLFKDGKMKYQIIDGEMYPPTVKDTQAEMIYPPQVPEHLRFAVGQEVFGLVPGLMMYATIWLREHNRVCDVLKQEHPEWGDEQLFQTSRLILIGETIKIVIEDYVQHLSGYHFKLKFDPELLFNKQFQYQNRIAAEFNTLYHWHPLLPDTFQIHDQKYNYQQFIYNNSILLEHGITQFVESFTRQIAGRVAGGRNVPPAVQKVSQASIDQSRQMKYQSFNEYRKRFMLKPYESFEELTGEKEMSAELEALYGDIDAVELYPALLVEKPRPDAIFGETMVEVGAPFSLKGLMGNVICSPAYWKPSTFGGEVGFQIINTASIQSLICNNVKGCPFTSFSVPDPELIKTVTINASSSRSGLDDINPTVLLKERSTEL
In words: Inhibition of human COX2 expressed in insect cells using arachidonic acid as substrate pretreated for 3 mins followed by substrate addition measured immediately. The format is cell-based.

In assay [4] the target is T2, Prostaglandin G/H synthase 1 (Ovis aries, UniProt P05979).
T2 sequence (P05979 whole entry): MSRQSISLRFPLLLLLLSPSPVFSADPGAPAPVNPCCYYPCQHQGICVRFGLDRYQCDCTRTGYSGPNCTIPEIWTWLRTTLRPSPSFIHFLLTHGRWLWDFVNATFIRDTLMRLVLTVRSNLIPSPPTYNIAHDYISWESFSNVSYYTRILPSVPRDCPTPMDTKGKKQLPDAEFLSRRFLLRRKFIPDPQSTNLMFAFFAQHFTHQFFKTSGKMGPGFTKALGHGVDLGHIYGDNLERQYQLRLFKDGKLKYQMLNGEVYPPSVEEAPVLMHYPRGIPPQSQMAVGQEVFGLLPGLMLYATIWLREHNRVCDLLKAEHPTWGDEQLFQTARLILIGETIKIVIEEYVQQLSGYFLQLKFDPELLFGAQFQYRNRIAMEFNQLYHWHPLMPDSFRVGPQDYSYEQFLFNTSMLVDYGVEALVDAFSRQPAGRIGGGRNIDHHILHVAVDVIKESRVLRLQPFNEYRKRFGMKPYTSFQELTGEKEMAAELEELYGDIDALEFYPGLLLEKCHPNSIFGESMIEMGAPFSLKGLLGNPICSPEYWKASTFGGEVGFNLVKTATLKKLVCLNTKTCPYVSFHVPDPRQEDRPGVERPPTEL
Nature of the assay: Inhibition of ovine COX1 using arachidonic acid as substrate pretreated for 3 mins followed by substrate addition measured immediately. The procedure, abridged:
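COX-1 enzyme was prepared in-house from ram seminal vesicles. Activity was monitored in a micro oxygen chamber using an oxygen electrode attached to a biological oxygen monitor.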

Broadly, the IC50 is the concentration needed to halve the response being measured. For `O=C(O)C(O)Cc1ccccc1` (centres undefined), in assay [1], the IC50 is 161 µM.
Consider `CC(=O)OC1C2OC(CC(C)=CC2=O)C1(O)C=C(C)C` (centres undefined), for which the IC50 in assay [2] is 67.1 µM; in assay [1], 114 µM; in assay [3], “Not Active”; in assay [4] it was “Not Active”.
On to `CCC(C)C(C(=O)O)N(C(=O)C(N)CC(C)C)C(C(=O)O)C(C)CC` (centres undefined), for which the IC50 in assay [2] is 48.6 µM; in assay [1] it was 43 µM; in assay [3] (read-out: IC50) it was 34.6 µM; in assay [4] it was “Not Active”.
For `COc1ccc2ccc(=O)oc2c1C/C=C(\C)COC(=O)CC(C)C`, the IC50 in assay [2] is 128 µM; in assay [1], 86.1 µM; in assay [3] (read-out: IC50) it was 56.4 µM; in assay [4] (read-out: IC50), 47.7 µM.
For `COc1ccc2ccc(=O)oc2c1C/C=C(\C)COC(=O)C=C(C)C`, the IC50 in assay [2] was 122 µM; in assay [1], 62.6 µM; in assay [3] (read-out: IC50) it was 45.3 µM; in assay [4] (read-out: IC50), 36.8 µM.
As to `O=C1O[C@H]([C@@H](O)CO)C(O)=C1O` [ASCORBIC ACID], the IC50 in assay [2] was found to be 142 µM.
Turning to `CC(=O)Oc1ccccc1C(=O)O` [ASPIRIN], in assay [3], the IC50 result is “Not Active”.
As to `Cc1cc(C(C)(C)C)c(O)c(C(C)(C)C)c1` [BUTYLATED HYDROXYTOLUENE], in assay [1], the concentration for half-maximal inhibition (IC50) was determined as 6.9 µM.
For the molecule `CC(C)(C)c1cc(O)ccc1O` [E319], the IC50 in assay [2] stood at 150 µM; in assay [1] it was 10 µM.
With `CC(C)=CCOc1c2ccoc2cc2oc(=O)ccc12` [ISOIMPERATORIN], the IC50 in assay [1] turned out to be 63.7 µM.
On the same count and under the same terms, then `O=C(O)CC(O)C(=O)O` (centres undefined) [MALIC ACID], with 97.7 µM.
Turning to `COc1ccc2cc([C@H](C)C(=O)O)ccc2c1` [NAPROXEN], the IC50 in assay [3] (read-out: IC50) turned out to be 52.2 µM.
`COc1ccc2ccc(=O)oc2c1CC=C(C)C` [OSTHOLE]: the IC50 was determined as 120 µM in assay [1], 81.1 µM in assay [3] (read-out: IC50) and 52.5 µM in assay [4] (read-out: IC50).
Take `CC1(C)O[C@H]1COc1c2ccoc2cc2oc(=O)ccc12` [OXYPEUCEDANIN]: the IC50 in assay [1] was found to be 74.8 µM.
